# In ChEMBL document CHEMBL3227952, “Potential organ- or tumor-imaging agents. 18. Radioiodinated diamines and bisquaternaries” (J Med Chem, 1979):
# What was measured:
# [1] = system: Testes; experiment: Drug uptake in Sprague-Dawley rat testes at 6.2 to 10.4 uCi, iv after 2 hrs by liquid scintillation counting; assay type: ADME, organism-based, Testis; conditions: in vivo
# [2] = system: Lung; experiment: Drug uptake in Sprague-Dawley rat lung at 6.2 to 10.4 uCi, iv after 0.5 hrs by liquid scintillation counting; assay type: ADME, organism-based; conditions: in vivo, in the assay text read “well-scintillation gamma counting” for “liquid scintillation counting”
# Outline: (§1)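 Three rats were killed at 0.5 h and five at 2 h by exsanguination under ether. Organs were rinsed, blotted and weighed, duplicate samples gamma-counted (87% efficiency), expressed as % administered dose/g, mean ± SEM.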
# [3] = Drug uptake in Sprague-Dawley rat dorsolateral prostate at 6.2 to 10.4 uCi, iv after 0.5 hrs by liquid scintillation counting; assay type: ADME, organism-based, Prostate gland; conditions: in vivo
# Outline: (§2)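 Adult male rats (200–420 g) given radioiodinated agent, 6.5–7.0 μCi/mg, in 0.10–0.15 mL of 0.1 N HCl. Dosing was by tail vein under ether. Rats were killed by exsanguination, three at 0.5 h and five at 2 h. Organs were rinsed, blotted and weighed, with duplicate samples counted for radioactivity. Results are % administered dose/g, mean ± SEM.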
# [4] = Drug uptake in Sprague-Dawley rat diaphragm at 6.2 to 10.4 uCi, iv after 2 hrs by liquid scintillation counting; assay type: ADME, organism-based; conditions: in vivo; outline: as §2
# [5] = system: Adrenal; experiment: Drug uptake in Sprague-Dawley rat adrenal at 6.2 to 10.4 uCi, iv after 0.5 hrs by liquid scintillation counting; assay type: ADME, organism-based, Adrenal gland; conditions: in vivo; outline: as §2
# [6] = Drug uptake in Sprague-Dawley rat ventral prostate at 6.2 to 10.4 uCi, iv after 0.5 hrs by liquid scintillation counting; assay type: ADME, organism-based, Prostate gland; conditions: in vivo
# Outline: (§3)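 Adult male Sprague-Dawley rats (200–420 g) with free access to food and water. Under ether anesthesia, each received 6.2–10.4 μCi (6.5–7.0 μCi/mg) of tracer in 0.10–0.15 mL of 0.1 N HCl vehicle, iv via the tail vein. Rats were killed by exsanguination at 0.5 h (3 rats) or 2 h (5 rats). Organs were rinsed, blotted and weighed; duplicate samples were counted. Results are % administered dose/g, mean ± SEM.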
# [7] = system: Blood; experiment: Drug uptake in Sprague-Dawley rat blood at 6.2 to 10.4 uCi, iv after 2 hrs by liquid scintillation counting; assay type: ADME, organism-based; conditions: in vivo; outline: as §2
# [8] = system: Lung; experiment: Drug uptake in Sprague-Dawley rat lung at 6.2 to 10.4 uCi, iv after 2 hrs by liquid scintillation counting; assay type: ADME, organism-based; conditions: in vivo
# [9] = system: Brain; experiment: Drug uptake in Sprague-Dawley rat brain at 6.2 to 10.4 uCi, iv after 0.5 hrs by liquid scintillation counting; assay type: ADME, organism-based; conditions: in vivo; outline: as §2
# [10] = system: Adrenal; experiment: Drug uptake in Sprague-Dawley rat adrenal at 6.2 to 10.4 uCi, iv after 2 hrs by liquid scintillation counting; assay type: ADME, organism-based, Adrenal gland; conditions: in vivo; outline: as §2
# [11] = system: Liver; experiment: Drug uptake in Sprague-Dawley rat liver at 6.2 to 10.4 uCi, iv after 0.5 hrs by liquid scintillation counting; assay type: ADME, organism-based; conditions: in vivo, in the assay text read “well-scintillation gamma counting” for “liquid scintillation counting”; outline: as §1
# [12] = system: Testes; experiment: Drug uptake in Sprague-Dawley rat testes at 6.2 to 10.4 uCi, iv after 0.5 hrs by liquid scintillation counting; assay type: ADME, organism-based, Testis; conditions: in vivo
# [13] = system: Pituitary gland; experiment: Drug uptake in Sprague-Dawley rat pituitary at 6.2 to 10.4 uCi, iv after 2 hrs by liquid scintillation counting; assay type: ADME, organism-based; conditions: in vivo
# [14] = system: Pituitary gland; experiment: Drug uptake in Sprague-Dawley rat pituitary at 6.2 to 10.4 uCi, iv after 0.5 hrs by liquid scintillation counting; assay type: ADME, organism-based; conditions: in vivo, in the assay text read “well-scintillation gamma counting” for “liquid scintillation counting”; outline: as §1
# [15] = system: Brain; experiment: Drug uptake in Sprague-Dawley rat brain at 6.2 to 10.4 uCi, iv after 2 hrs by liquid scintillation counting; assay type: ADME, organism-based; conditions: in vivo; outline: as §2
# [16] = system: Spleen; experiment: Drug uptake in Sprague-Dawley rat spleen at 6.2 to 10.4 uCi, iv after 2 hrs by liquid scintillation counting; assay type: ADME, organism-based; conditions: in vivo
# [17] = system: Kidney; experiment: Drug uptake in Sprague-Dawley rat kidney at 6.2 to 10.4 uCi, iv after 2 hrs by liquid scintillation counting; assay type: ADME, organism-based; conditions: in vivo, in the assay text read “well-scintillation gamma counting” for “liquid scintillation counting”; outline: as §1
# [18] = system: Liver; experiment: Drug uptake in Sprague-Dawley rat liver at 6.2 to 10.4 uCi, iv after 2 hrs by liquid scintillation counting; assay type: ADME, organism-based; conditions: in vivo, in the assay text read “well-scintillation gamma counting” for “liquid scintillation counting”; outline: as §1
# [19] = system: Pancreas; experiment: Drug uptake in Sprague-Dawley rat pancreas at 6.2 to 10.4 uCi, iv after 0.5 hrs by liquid scintillation counting; assay type: ADME, organism-based; conditions: in vivo, in the assay text read “well-scintillation gamma counting” for “liquid scintillation counting”; outline: as §1
# [20] = system: Heart; experiment: Drug uptake in Sprague-Dawley rat heart at 6.2 to 10.4 uCi, iv after 0.5 hrs by liquid scintillation counting; assay type: ADME, organism-based; conditions: in vivo; outline: as §2
# [21] = Drug uptake in Sprague-Dawley rat ventral prostate at 6.2 to 10.4 uCi, iv after 2 hrs by liquid scintillation counting; assay type: ADME, organism-based, Prostate gland; conditions: in vivo; outline: as §3
# [22] = Drug uptake in Sprague-Dawley rat dorsolateral prostate at 6.2 to 10.4 uCi, iv after 2 hrs by liquid scintillation counting; assay type: ADME, organism-based, Prostate gland; conditions: in vivo; outline: as §2
# [23] = system: Heart; experiment: Drug uptake in Sprague-Dawley rat heart at 6.2 to 10.4 uCi, iv after 2 hrs by liquid scintillation counting; assay type: ADME, organism-based; conditions: in vivo, in the assay text read “well-scintillation gamma counting” for “liquid scintillation counting”; outline: as §2
# [24] = system: Thyroid gland; experiment: Drug uptake in Sprague-Dawley rat thyroid at 6.2 to 10.4 uCi, iv after 0.5 hrs by liquid scintillation counting; assay type: ADME, organism-based; conditions: in vivo
# [25] = Drug uptake in Sprague-Dawley rat bone marrow at 6.2 to 10.4 uCi, iv after 2 hrs by liquid scintillation counting; assay type: ADME, organism-based; conditions: in vivo; outline: as §2
# [26] = system: Blood; experiment: Drug uptake in Sprague-Dawley rat blood at 6.2 to 10.4 uCi, iv after 0.5 hrs by liquid scintillation counting; assay type: ADME, organism-based; conditions: in vivo; outline: as §2
# [27] = system: Pancreas; experiment: Drug uptake in Sprague-Dawley rat pancreas at 6.2 to 10.4 uCi, iv after 2 hrs by liquid scintillation counting; assay type: ADME, organism-based; conditions: in vivo
# [28] = system: Thyroid gland; experiment: Drug uptake in Sprague-Dawley rat thyroid at 6.2 to 10.4 uCi, iv after 2 hrs by liquid scintillation counting; assay type: ADME, organism-based; conditions: in vivo
# [29] = system: Duodenum; experiment: Drug uptake in Sprague-Dawley rat duodenum at 6.2 to 10.4 uCi, iv after 2 hrs by liquid scintillation counting; assay type: ADME, organism-based; conditions: in vivo; outline: as §2
# [30] = system: Spleen; experiment: Drug uptake in Sprague-Dawley rat spleen at 6.2 to 10.4 uCi, iv after 0.5 hrs by liquid scintillation counting; assay type: ADME, organism-based; conditions: in vivo, in the assay text read “well-scintillation gamma counting” for “liquid scintillation counting”; outline: as §1
# [31] = Drug uptake in Sprague-Dawley rat diaphragm at 6.2 to 10.4 uCi, iv after 0.5 hrs by liquid scintillation counting; assay type: ADME, organism-based; conditions: in vivo; outline: as §2
# [32] = system: Kidney; experiment: Drug uptake in Sprague-Dawley rat kidney at 6.2 to 10.4 uCi, iv after 0.5 hrs by liquid scintillation counting; assay type: ADME, organism-based; conditions: in vivo
# [33] = Drug uptake in Sprague-Dawley rat bone marrow at 6.2 to 10.4 uCi, iv after 0.5 hrs by liquid scintillation counting; assay type: ADME, organism-based; conditions: in vivo; outline: as §2
# [34] = system: Duodenum; experiment: Drug uptake in Sprague-Dawley rat duodenum at 6.2 to 10.4 uCi, iv after 0.5 hrs by liquid scintillation counting; assay type: ADME, organism-based; conditions: in vivo; outline: as §2
structure (smiles),measurement,setting,value
NCc1ccc(CN)c([125I])c1,Drug uptake,[1],0.048 % ID/g
same,Drug uptake,[2],2.384 % ID/g
same,Drug uptake,[3],0.32 % ID/g
same,Drug uptake,[4],0.293 % ID/g
same,Drug uptake,[5],1.732 % ID/g
same,Drug uptake,[6],0.296 % ID/g
same,Drug uptake,[7],0.041 % ID/g
same,Drug uptake,[8],2.261 % ID/g
same,Drug uptake,[9],0.063 % ID/g
same,Drug uptake,[10],1.577 % ID/g
same,Drug uptake,[11],1.008 % ID/g
same,Drug uptake,[12],0.036 % ID/g
same,Drug uptake,[13],0.681 % ID/g
same,Drug uptake,[14],0.533 % ID/g
same,Drug uptake,[15],0.088 % ID/g
same,Drug uptake,[16],0.988 % ID/g
same,Drug uptake,[17],1.67 % ID/g
same,Drug uptake,[18],0.949 % ID/g
same,Drug uptake,[19],0.657 % ID/g
same,Drug uptake,[20],0.553 % ID/g
same,Drug uptake,[21],0.293 % ID/g
same,Drug uptake,[22],0.436 % ID/g
same,Drug uptake,[23],0.44 % ID/g
same,Drug uptake,[24],2.457 % ID/g
same,Drug uptake,[25],0.682 % ID/g
same,Drug uptake,[26],0.073 % ID/g
same,Drug uptake,[27],0.617 % ID/g
same,Drug uptake,[28],3.476 % ID/g
same,Drug uptake,[29],0.343 % ID/g
same,Drug uptake,[30],0.844 % ID/g
same,Drug uptake,[31],0.38 % ID/g
same,Drug uptake,[32],1.926 % ID/g
same,Drug uptake,[33],0.44 % ID/g
same,Drug uptake,[34],0.485 % ID/g
